In brackets after ≈: the same amount, converted by molar mass.
Legend:
[1] = test system: Candida albicans; experiment: Growth inhibition of Candida albicans ATCC 90028 at 0.625 ug/ml incubated for 18 hrs at 35 degC by broth microdilution method relative to control; format: functional; settings: ATCC 90028, 18 h, read-out: GI
[2] = test system: Candida albicans; experiment: Antifungal activity against Candida albicans ATCC 90028 assessed as reduction in cell viability at 0.1 uM after 48 hrs in presence of ergosterol by XTT assay; format: functional
[3] = test system: Candida albicans; experiment: Antifungal activity against Candida albicans ATCC 90028 assessed as reduction in cell viability at 1022.5 to 0.06 uM after 48 hrs in presence of ergosterol by XTT assay; format: functional; settings: ATCC 90028, 48 h
[4] = test system: Candida albicans; experiment: Growth inhibition of Candida albicans ATCC 90028 at 0.625 ug/ml incubated for 48 hrs at 35 degC by broth microdilution method relative to control; format: functional; settings: ATCC 90028, 48 h, read-out: GI
[5] = test system: Candida albicans; experiment: Antifungal activity against Candida albicans ATCC 90028 assessed as reduction in cell viability at 0.3 uM after 48 hrs in absence of ergosterol by XTT assay; format: functional
[6] = test system: Candida albicans; experiment: Antifungal activity against Candida albicans ATCC 90028 assessed as reduction in cell viability after 48 hrs in absence of ergosterol by XTT assay; format: functional; settings: ATCC 90028, 48 h
[7] = test system: Candida albicans; experiment: Growth inhibition of Candida albicans ATCC 90028 at 0.0313 ug/ml incubated for 18 hrs at 35 degC by broth microdilution method relative to control; format: functional; settings: ATCC 90028, 18 h, read-out: GI
[8] = test system: MCF7; experiment: Antiproliferative activity against human MCF7 cells assessed as cell viability at 100 uM after 72 hrs by MTT assay; format: functional; settings: MCF7, 72 h, read-out: Activity
In short: (§1)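 MTT viability assay in CCRF-CEM and MCF-7 cells after 72 h exposure at 25, 50, 100 and 200 µM. Results are relative to control cells without inhibitor in 0.5% DMSO. Done in triplicate; values are means ± SD of three independent experiments.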

[9] = test system: MCF7; experiment: Antiproliferative activity against human MCF7 cells assessed as cell viability at 25 uM after 72 hrs by MTT assay; format: functional; settings: MCF7, 72 h, read-out: Activity; in short: as §1
[10] = test system: Vero; experiment: Cytotoxicity in African green monkey Vero cells up to 64 ug/ml incubated for 3 to 18 hrs by XTT assay; format: cell-based; settings: chlorocebus sabaeus
[11] = test system: Candida albicans; experiment: Growth inhibition of Candida albicans ATCC 90028 at 8 ug/ml incubated for 4 hrs at 35 degC by broth microdilution method relative to control; format: functional; settings: ATCC 90028, 4 h, read-out: GI
[12] = test system: Candida albicans; experiment: Fungicidal activity against Candida albicans ATCC 90028 assessed as log reduction in cell viability at 16 ug/ml after 48 hrs at 35 degC; format: functional
In short: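 MFC assay on C. albicans ATCC 90028 following M27-A3, at the molar equivalent of 16 µg/mL. CFU of treated cells were compared with CFU of the untreated inoculum. Activity is given as lg R = lg CFU/mL control − lg CFU/mL treated, and lg R ≥3 was defined as fungicidal. Values are means of two independent experiments.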

[13] = test system: MCF7; experiment: Antiproliferative activity against human MCF7 cells assessed as cell viability at 200 uM after 72 hrs by MTT assay; format: functional; settings: MCF7, 72 h, read-out: Activity; in short: as §1
[14] = test system: Candida albicans; experiment: Growth inhibition of Candida albicans ATCC 90028 at 1 ug/ml incubated for 4 hrs at 35 degC by broth microdilution method relative to control; format: functional; settings: ATCC 90028, 4 h, read-out: GI
[15] = test system: CCRF-CEM; experiment: Antiproliferative activity against human CCRF-CEM cells assessed as cell viability at 200 uM after 72 hrs by MTT assay; format: functional; settings: read-out: Activity; in short: as §1
[16] = test system: Candida albicans; experiment: Growth inhibition of Candida albicans ATCC 90028 at 0.25 ug/ml incubated for 4 hrs at 35 degC by broth microdilution method relative to control; format: functional; settings: ATCC 90028, 4 h, read-out: GI
[17] = test system: Candida albicans; experiment: Growth inhibition of Candida albicans ATCC 90028 at 16 ug/ml incubated for 48 hrs at 35 degC by broth microdilution method relative to control; format: functional; settings: ATCC 90028, 48 h, read-out: GI
[18] = test system: CCRF-CEM; experiment: Antiproliferative activity against human CCRF-CEM cells assessed as cell viability at 100 uM after 72 hrs by MTT assay; format: functional; settings: read-out: Activity; in short: as §1
[19] = test system: Candida albicans; experiment: Growth inhibition of Candida albicans ATCC 90028 at 0.0625 ug/ml incubated for 4 hrs at 35 degC by broth microdilution method relative to control; format: functional; settings: ATCC 90028, 4 h, read-out: GI
[20] = test system: Candida albicans; experiment: Growth inhibition of Candida albicans ATCC 90028 at 1 ug/ml incubated for 18 hrs at 35 degC by broth microdilution method relative to control; format: functional; settings: ATCC 90028, 18 h, read-out: GI
[21] = test system: Candida albicans; experiment: Growth inhibition of Candida albicans ATCC 90028 at 4 ug/ml incubated for 18 hrs at 35 degC by broth microdilution method relative to control; format: functional; settings: ATCC 90028, 18 h, read-out: GI
[22] = test system: Vero; experiment: Cytotoxicity in African green monkey Vero cells incubated for 18 hrs by XTT assay; format: cell-based; settings: Chlorocebus sabaeus
[23] = test system: Candida albicans; experiment: Growth inhibition of Candida albicans ATCC 90028 at 0.0625 ug/ml incubated for 18 hrs at 35 degC by broth microdilution method relative to control; format: functional; settings: ATCC 90028, 18 h, read-out: GI
[24] = test system: Candida albicans; experiment: Growth inhibition of Candida albicans ATCC 90028 at 0.25 ug/ml incubated for 18 hrs at 35 degC by broth microdilution method relative to control; format: functional; settings: ATCC 90028, 18 h, read-out: GI
[25] = test system: Candida albicans; experiment: Growth inhibition of Candida albicans ATCC 90028 at 0.5 ug/ml incubated for 18 hrs at 35 degC by broth microdilution method relative to control; format: functional; settings: ATCC 90028, 18 h, read-out: GI
[26] = test system: Candida albicans; experiment: Growth inhibition of Candida albicans ATCC 90028 at 2 ug/ml incubated for 4 hrs at 35 degC by broth microdilution method relative to control; format: functional; settings: ATCC 90028, 4 h, read-out: GI
[27] = test system: Candida albicans; experiment: Growth inhibition of Candida albicans ATCC 90028 at 0.0313 ug/ml incubated for 4 hrs at 35 degC by broth microdilution method relative to control; format: functional; settings: ATCC 90028, 4 h, read-out: GI
[28] = test system: Candida albicans; experiment: Growth inhibition of Candida albicans ATCC 90028 at 2 ug/ml incubated for 18 hrs at 35 degC by broth microdilution method relative to control; format: functional; settings: ATCC 90028, 18 h, read-out: GI
[29] = test system: Candida albicans; experiment: Growth inhibition of Candida albicans ATCC 90028 at 16 ug/ml incubated for 18 hrs at 35 degC by broth microdilution method relative to control; format: functional; settings: ATCC 90028, 18 h, read-out: GI
[30] = test system: CCRF-CEM; experiment: Antiproliferative activity against human CCRF-CEM cells assessed as cell viability at 25 uM after 72 hrs by MTT assay; format: functional; settings: read-out: Activity; in short: as §1
[31] = test system: Candida albicans; experiment: Growth inhibition of Candida albicans ATCC 90028 at 0.125 ug/ml incubated for 18 hrs at 35 degC by broth microdilution method relative to control; format: functional; settings: ATCC 90028, 18 h, read-out: GI
[32] = test system: Candida albicans; experiment: Growth inhibition of Candida albicans ATCC 90028 at 0.5 ug/ml incubated for 4 hrs at 35 degC by broth microdilution method relative to control; format: functional; settings: ATCC 90028, 4 h, read-out: GI
[33] = test system: Candida albicans; experiment: Growth inhibition of Candida albicans ATCC 90028 at 8 ug/ml incubated for 18 hrs at 35 degC by broth microdilution method relative to control; format: functional; settings: ATCC 90028, 18 h, read-out: GI
[34] = test system: MCF7; experiment: Antiproliferative activity against human MCF7 cells assessed as cell viability at 50 uM after 72 hrs by MTT assay; format: functional; settings: MCF7, 72 h, read-out: Activity; in short: as §1
[35] = test system: CCRF-CEM; experiment: Antiproliferative activity against human CCRF-CEM cells assessed as cell viability at 50 uM after 72 hrs by MTT assay; format: functional; settings: read-out: Activity; in short: as §1
[36] = test system: Candida albicans; experiment: Growth inhibition of Candida albicans ATCC 90028 at 8 ug/ml incubated for 48 hrs at 35 degC by broth microdilution method relative to control; format: functional; settings: ATCC 90028, 48 h, read-out: GI
[37] = test system: Candida albicans; experiment: Fungicidal activity against Candida albicans ATCC 90028 assessed as drug level causing 3 fold reduction in bacterial count after 48 hrs at 35 degC; format: functional; settings: ATCC 90028, 48 h
[38] = test system: Candida albicans; experiment: Growth inhibition of Candida albicans ATCC 90028 at 0.125 ug/ml incubated for 4 hrs at 35 degC by broth microdilution method relative to control; format: functional; settings: ATCC 90028, 4 h, read-out: GI
[39] = test system: CCRF-CEM; experiment: Antiproliferative activity against human CCRF-CEM cells after 72 hrs by MTT assay; format: functional, cell-based
In short: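 EC50 was derived from a repeat 72 h MTT assay in CCRF-CEM or MCF-7 cells. It is the concentration killing 50% of tumour cells compared with control cells incubated without inhibitor in 0.5% DMSO.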

Structure (SMILES) | viability at 100 µM [8] [%] | viability at 25 µM [9] [%] | Activity [10] | inhibition of growth at 8 µg/mL [11] [%] | log(activity) [12] | viability at 200 µM [13] [%] | inhibition of growth at 1 µg/mL [14] [%] | viability at 200 µM [15] [%] | inhibition of growth at 0.25 µg/mL [16] [%] | inhibition of growth at 16 µg/mL [17] [%] | viability at 100 µM [18] [%] | inhibition of growth at 0.0625 µg/mL [19] [%] | inhibition of growth at 1 µg/mL [20] [%] | inhibition of growth at 4 µg/mL [21] [%] | IC50 [22] [µM] | inhibition of growth at 0.0625 µg/mL [23] [%] | inhibition of growth at 0.25 µg/mL [24] [%] | inhibition of growth at 0.5 µg/mL [25] [%] | inhibition of growth at 2 µg/mL [26] [%] | inhibition of growth at 2 µg/mL [28] [%] | other results
C[C@@H]1[C@H](O)[C@@H](C)/C=C/C=C/C=C/C=C/C=C/C=C/C=C/[C@H](O[C@@H]2O[C@H](C)[C@@H](O)[C@H](N)[C@@H]2O)C[C@@H]2O[C@](O)(C[C@@H](O)C[C@@H](O)[C@H](O)CC[C@@H](O)C[C@@H](O)CC(=O)O[C@H]1C)C[C@H](O)[C@H]2C(=O)O [AMPHOTERICIN B] | – | – | – | – | – | – | – | – | – | – | – | – | – | – | – | – | – | – | – | – | inhibition of growth at 0.625 µg/mL [1]: 100%; Activity [2]: 78.5%; MIC [3]: 0.1 µM; inhibition of growth at 0.625 µg/mL [4]: 100%; Activity [5]: 95.5%; MIC [6]: 0.3 µM (≈ 0.277 µg/mL)
CC(Cn1cnc2c1c(=O)n(C)c(=O)n2C)OC(=O)N1c2ccccc2C=Cc2ccccc21 (centres undefined) | 82.5 | 93.4 | Non-Toxic | 99.2 | 8 | 76.5 | 99.3 | 23.4 | 99.2 | 100 | 23.9 | 99.3 | 100 | 100 | ≥ 280 | 99.9 | 100 | 99.7 | 99.4 | 99.8 | inhibition of growth at 0.0313 µg/mL [7]: 99.8%; inhibition of growth at 0.0313 µg/mL [27]: 99.1%; inhibition of growth at 16 µg/mL [29]: 100%; viability at 25 µM [30]: 52.4%; inhibition of growth at 0.125 µg/mL [31]: 100%; inhibition of growth at 0.5 µg/mL [32]: 99.2%; inhibition of growth at 8 µg/mL [33]: 99.8%; viability at 50 µM [34]: 98.8%; viability at 50 µM [35]: 39.3%; inhibition of growth at 8 µg/mL [36]: 99.2%; MFC [37]: 35 µM (≈ 16 µg/mL); inhibition of growth at 0.125 µg/mL [38]: 99.7%
CC(Cn1cnc2c1c(=O)n(C)c(=O)n2C)OCc1cn(CCCn2cnc3c(Br)c(Br)c(Br)c(Br)c32)nn1 (centres undefined) | 2 | 74.5 | Non-Toxic | 99 | 8 | 4.1 | 99.2 | 0 | 99.6 | 100 | 0 | 99.3 | 100 | 99.9 | ≥ 280 | 99.7 | 100 | 99.6 | 99.2 | 100 | EC50 [39]: 6.3 µM; inhibition of growth at 16 µg/mL [29]: 99.9%; viability at 25 µM [30]: 0%; inhibition of growth at 0.125 µg/mL [31]: 100%; inhibition of growth at 0.5 µg/mL [32]: 99%; inhibition of growth at 8 µg/mL [33]: 99.9%; viability at 50 µM [34]: 29.7%; viability at 50 µM [35]: 0%; inhibition of growth at 8 µg/mL [36]: 99.2%; MFC [37]: 36 µM (≈ 28.6 µg/mL); inhibition of growth at 0.125 µg/mL [38]: 99.6%

From ChEMBL document CHEMBL4229342, “Synthesis of novel proxyphylline derivatives with dual Anti-Candida albicans and anticancer activity” (Eur J Med Chem, 2018)
